# Reference: ChEMBL document CHEMBL4251598, “Development of novel bis-pyrazole derivatives as antitumor agents with potent apoptosis induction effects and DNA damage” (Eur J Med Chem, 2018)
# Active and inactive are the calls of the source.
# Tests used:
# [1] = tested on: SMMC-7721; assay: Induction of apoptosis in human SMMC7721 cells assessed as apoptotic cells at 0.2 uM after 72 hrs by FITC-Annexin-V/7AAD/propidium iodide staining based flow cytometry relative to control; format: functional
# Method in brief: (§1)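 SMMC-7721 cells cultured overnight, then treated in triplicate with 0.2, 0.8 or 3.2 μM, vehicle, or ADM (3.2 μM) for 72 h. Stained with annexin V and PI (methods section: APC-annexin V/7-AAD) for 15 min at room temperature. Mean ± SD of three independent experiments.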
# [2] = tested on: SMMC-7721; assay: Induction of apoptosis in human SMMC7721 cells assessed as increase in cleaved caspase-3 expression at 0.2 to 3.2 uM after 72 hrs by Western blot analysis relative to control; format: functional, cell-based
# Method in brief: (§2)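 Sub-confluent SMMC-7721 cells treated with vehicle, compound or ADM at indicated concentrations for 72 h. Lysed on ice in NP-40/deoxycholate/SDS buffer with PMSF and leupeptin. Up to 50 µg protein run on SDS-PAGE, transferred to PVDF and probed with specific antibodies; ECL detection. Bands quantified by densitometry relative to β-actin, mean ± SD of three experiments.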
# [3] = tested on: SMMC-7721; assay: Potency index, ratio of ADM IC50 to compound IC50 for human SMMC7721 cells; format: functional
# [4] = tested on: SMMC-7721; assay: Induction of apoptosis in human SMMC7721 cells assessed as increase in cleaved PARP expression at 0.2 to 3.2 uM after 72 hrs by Western blot analysis relative to control; format: functional, cell-based; method in brief: as §2
# [5] = tested on: SGC-7901; assay: Antiproliferative activity against human SGC7901 cells after 72 hrs by MTT assay; format: functional, cell-based; conditions: SGC-7901, 72 h
# Method in brief: (§3)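 Cells in DMEM with 10% FBS, 10^4 cells/mL, adhered overnight at 37 °C, 5% CO2. Treated in triplicate with a range of concentrations for 72 h. MTT (5 mg/mL solution) added for the last 4 h, formazan dissolved in DMSO, absorbance read at 570 nm. IC50 calculated from percent inhibition. Mean ± SD of three independent experiments.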
# [6] = tested on: SMMC-7721; assay: Induction of apoptosis in human SMMC7721 cells assessed as reduction in Bcl2 expression after 72 hrs by Western blot analysis; format: functional, cell-based; method in brief: as §2
# [7] = tested on: Mus musculus; assay: Acute toxicity in ICR mouse assessed as mouse mortality level at 200 to 250 mg/kg, ip measured on day 4 post dose; format: organism-based; conditions: in vivo
# Method in brief: (§4)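 Female ICR mice, 10 per group, single intraperitoneal injection at 488.3, 390.6, 312.5, 250 or 200 mg/kg, or vehicle control. Survival, eating, drinking, body weight and activity were monitored for up to 14 days after dosing. MTD was defined as the highest dose giving no drug-related moribund state or death, with temporary body-weight loss within 20%. LD50 was calculated from mortality.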
# [8] = Acute toxicity in ICR mouse assessed as survival at 200 mg/kg, ip measured on day 14; format: organism-based; conditions: in vivo; method in brief: as §4
# [9] = tested on: Mus musculus; assay: Acute toxicity in ICR mouse assessed as mouse mortality level at 200, ip measured on day 1 to 3 days post dose; format: organism-based; conditions: in vivo; method in brief: as §4
# [10] = tested on: SMMC-7721; assay: Antiproliferative activity against human SMMC7721 cells after 72 hrs by MTT assay; format: functional, cell-based; conditions: SMMC-7721, 72 h; method in brief: as §3
# [11] = tested on: SGC-7901; assay: Potency index, ratio of ADM IC50 to compound IC50 for human SGC7901 cells; format: functional
# [12] = Acute toxicity in ICR mouse assessed as survival at 250 mg/kg, ip measured on day 14; format: organism-based; conditions: in vivo; method in brief: as §4
# [13] = tested on: HCT-116; assay: Potency index, ratio of 5-FU IC50 to compound IC50 for human HCT116 cells; format: functional
# [14] = tested on: HCT-116; assay: Potency index, ratio of ADM IC50 to compound IC50 for human HCT116 cells; format: functional
# [15] = tested on: SMMC-7721; assay: Induction of apoptosis in human SMMC7721 cells assessed as apoptotic cells at 3.2 uM after 72 hrs by FITC-Annexin-V/7AAD/propidium iodide staining based flow cytometry relative to control; format: functional; method in brief: as §1
# [16] = tested on: Mus musculus; assay: Acute toxicity in ICR mouse assessed as effect on drinking behaviour at 200 mg/kg, ip measured up to 14 days post dose; format: organism-based; conditions: in vivo, 336 h; method in brief: as §4
# [17] = Acute toxicity in ICR mouse assessed as survival at 312.5 mg/kg, ip measured on day 14; format: organism-based; conditions: in vivo; method in brief: as §4
# [18] = tested on: SMMC-7721; assay: Induction of apoptosis in human SMMC7721 cells assessed as increase in cleaved caspase-3 expression at 3.2 uM after 72 hrs by Western blot analysis relative to control; format: functional, cell-based; method in brief: as §2
# [19] = tested on: SMMC-7721; assay: Induction of apoptosis in human SMMC7721 cells assessed as increase in Bax expression after 72 hrs by Western blot analysis; format: functional, cell-based; method in brief: as §2
# [20] = tested on: SMMC-7721; assay: Antiproliferative activity against human SMMC7721 cells assessed as inhibition of cell proliferation at 25 uM after 72 hrs by MTT assay relative to control; format: functional; conditions: SMMC-7721, 72 h
# Method in brief: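 Cells in DMEM with 10% FBS, plated at 10^4 cells/mL, adhered overnight. Treated at 25 μM for 72 h. MTT added for the last 4 h, formazan dissolved in DMSO, A570 read. Inhibition expressed as percent of untreated. Mean + SD from three separate measurements.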
# [21] = tested on: SMMC-7721; assay: Antitumor activity against human SMMC7721 cells xenografted in ip dosed BALB/c mouse assessed as tumor growth inhibition measured every 3 days up to 19 days post dose; format: functional, organism-based
# Method in brief: (§5)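 Female BALB/c nude mice, 5-6 weeks old, inoculated subcutaneously with 10^6 SMMC-7721 cells. At 50-100 mm³ tumours, mice were randomized to ip compound (15 or 30 mg/kg), ADM (15 mg/kg) or vehicle, n = 6 per group. Caliper volume ½(L×W²) measured every 3 days to day 19, with body weight monitored. Tumours excised and weighed at the end.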
# [22] = Acute toxicity in ICR mouse assessed as survival at 488.3 mg/kg, ip measured on day 14; format: organism-based; conditions: in vivo; method in brief: as §4
# [23] = tested on: Mus musculus; assay: Acute toxicity in ICR mouse assessed as effect on animal activity at 200 mg/kg, ip measured up to 14 days post dose; format: organism-based; conditions: in vivo, 336 h; method in brief: as §4
# [24] = tested on: SMMC-7721; assay: Induction of apoptosis in human SMMC7721 cells assessed as increase in cleaved PARP expression at 3.2 uM after 72 hrs by Western blot analysis relative to control; format: functional, cell-based; method in brief: as §2
# [25] = Acute toxicity in ICR mouse assessed as survival at 390.6 mg/kg, ip measured on day 14; format: organism-based; conditions: in vivo; method in brief: as §4
# [26] = tested on: SMMC-7721; assay: Antitumor activity against human SMMC7721 cells xenografted in BALB/c mouse assessed as tumor growth inhibition at 15 mg/kg, ip measured after 19 days relative to control; format: functional; conditions: SMMC-7721, ip, 456 h, read-out: TGI; method in brief: as §5
# [27] = tested on: SMMC-7721; assay: Induction of DNA double stranded breaks in human SMMC7721 cells assessed as increase in H2AX phosphorylation at S139 after 72 hrs by Western blot analysis; format: functional, cell-based
# Method in brief: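 SMMC-7721 cells treated with vehicle, compound at 0.2, 0.8 or 3.2 μM, or ADM for 72 h. Lysates immunoblotted for H2AX pS139, p-p53 (Ser15), total p53 and β-actin, with ECL detection. Signals quantified by densitometry relative to β-actin, mean ± SD of three experiments.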
# [28] = tested on: SMMC-7721; assay: Potency index, ratio of 5-FU IC50 to compound IC50 for human SMMC7721 cells; format: functional
structure (smiles),measurement,setting,value
COc1ccc(Oc2c(/C=N\OCc3c(Cl)c(-c4ccc(Cl)cc4)nn3C)c(C)nn2C)cc1,Activity,[1],29.6%
same,Activity,[2],Active
same,Ratio IC50,[3],2 - 3
same,Activity,[4],Active
same,IC50,[5],2010 nM
same,Activity,[6],Dose-dependent effect
same,Activity,[7],Non-Toxic
same,survival at 14 day,[8],100%
same,Activity,[9],Non-Toxic
same,IC50,[10],760 nM
same,Ratio IC50,[11],2 - 3
same,survival at 14 day,[12],70%
same,Ratio IC50,[13],17 - 50
same,Ratio IC50,[14],2 - 3
same,Activity,[15],63.2%
same,Activity,[16],Non-Toxic
same,survival at 14 day,[17],60%
same,Activity,[18],Active
same,Activity,[19],Dose-dependent effect
same,inhibition at 25 µM,[20],80%
same,TGI,[21],Dose-dependent effect
same,survival at 14 day,[22],10%
same,Activity,[23],Non-Toxic
same,Activity,[24],Active
same,survival at 14 day,[25],40%
same,inhibition in vivo at 15 mg/kg,[26],44%
same,Activity,[27],Dose-dependent effect
same,Ratio IC50,[28],17 - 50
